Measured values taken from ChEMBL document CHEMBL4689842, “EUbOPEN Chemogenomics Library wave 1” (2021).
“And” between values parts separate entries of the source, which are not always exact repeats. Identical values can stand only once.

Test system: U2OS
Experiment: Multiplex assay against U2OS
Type: toxicity, cell-based
Conditions: human
In short: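 At seeding, live cells were stained with Hoechst33342, BioTracker Green Microtubule Cytoskeleton Dye, MitoTracker Red and Annexin V Alexa Fluor 680. After compound addition they were imaged on a CQ1 microscope at 37°C and 5% CO2, and CellPathfinder machine-learning gating sorted them into Hoechst high-intensity objects or normal cells, with normal cells further split into healthy, pyknosed or fragmented nuclei and pyknosed cells into mitotic or apoptotic. Tubulin, mitochondrial-mass and membrane-permeability phenotypes are given as per cents of cells with healthy nuclei.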

[1] = 12 h, 1 µM, compound concentration 1 uM, replicate 1
[2] = 12 h, 1 µM, compound concentration 1 uM, replicate 2
[3] = 12 h, 10 µM, compound concentration 10 uM, replicate 1
[4] = 12 h, 10 µM, compound concentration 10 uM, replicate 2
[5] = 24 h, 1 µM, compound concentration 1 uM, replicate 1
[6] = 24 h, 1 µM, compound concentration 1 uM, replicate 2
[7] = 24 h, 10 µM, compound concentration 10 uM, replicate 1
[8] = 24 h, 10 µM, compound concentration 10 uM, replicate 2

NC(=O)c1cccc(-c2cc(Nc3ccc(OC(F)(F)F)cc3)ncn2)c1
Population Apoptotic (%) [1]: 27%
Population Fragmented Nuclei (%) [1]: 5%
Population Healthy Nuclei (%) [1]: 89%
Population Hoechst High Intensity Objects (%) [1]: 1%
Population Membrane Permeable-Phenotype (%) [1]: 8%
Population Mitochondria Different-Phenotype (%) [1]: 24%
Population Mitotic Cells (%) [1]: 72%
Population Normal (%) [1]: 98%
Population Pyknosed Nuclei (%) [1]: 5%
Population Tubulin-Different-Phenotype (%) [1]: 25%
Total Cell Count [1]: 640
Population Apoptotic (%) [2]: 0%
Population Fragmented Nuclei (%) [2]: 16%
Population Healthy Nuclei (%) [2]: 81%
Population Hoechst High Intensity Objects (%) [2]: 16%
Population Membrane Permeable-Phenotype (%) [2]: 13%
Population Mitochondria Different-Phenotype (%) [2]: 36%
Population Mitotic Cells (%) [2]: 100%
Population Normal (%) [2]: 84%
Population Pyknosed Nuclei (%) [2]: 1%
Population Tubulin-Different-Phenotype (%) [2]: 29%
Total Cell Count [2]: 738
Population Apoptotic (%) [3]: 56%
Population Fragmented Nuclei (%) [3]: 5%
Population Healthy Nuclei (%) [3]: 86%
Population Hoechst High Intensity Objects (%) [3]: 3%
Population Membrane Permeable-Phenotype (%) [3]: 7%
Population Mitochondria Different-Phenotype (%) [3]: 26%
Population Mitotic Cells (%) [3]: 43%
Population Normal (%) [3]: 96%
Population Tubulin-Different-Phenotype (%) [3]: 16%
Total Cell Count [3]: 201
Population Apoptotic (%) [4]: 45%
Population Fragmented Nuclei (%) [4]: 4%
Population Healthy Nuclei (%) [4]: 87%
Population Hoechst High Intensity Objects (%) [4]: 9%
Population Membrane Permeable-Phenotype (%) [4]: 12%
Population Mitochondria Different-Phenotype (%) [4]: 24%
Population Mitotic Cells (%) [4]: 54%
Population Normal (%) [4]: 90%
Population Pyknosed Nuclei (%) [4]: 8%
Population Tubulin-Different-Phenotype (%) [4]: 13%
Total Cell Count [4]: 125
Population Apoptotic (%) [5]: 27%
Population Fragmented Nuclei (%) [5]: 2%
Population Healthy Nuclei (%) [5]: 93%
Population Hoechst High Intensity Objects (%) [5]: 0%
Population Membrane Permeable-Phenotype (%) [5]: 3%
Population Mitochondria Different-Phenotype (%) [5]: 23%
Population Mitotic Cells (%) [5]: 72%
Population Normal (%) [5]: 99%
Population Tubulin-Different-Phenotype (%) [5]: 31%
Total Cell Count [5]: 576
Population Apoptotic (%) [6]: 20%
Population Fragmented Nuclei (%) [6]: 8%
Population Healthy Nuclei (%) [6]: 87%
Population Hoechst High Intensity Objects (%) [6]: 6%
Population Membrane Permeable-Phenotype (%) [6]: 14%
Population Mitochondria Different-Phenotype (%) [6]: 42%
Population Mitotic Cells (%) [6]: 80%
Population Normal (%) [6]: 93%
Population Pyknosed Nuclei (%) [6]: 3%
Population Tubulin-Different-Phenotype (%) [6]: 44%
Total Cell Count [6]: 747
Population Apoptotic (%) [7]: 16%
Population Fragmented Nuclei (%) [7]: 6%
Population Healthy Nuclei (%) [7]: 90%
Population Hoechst High Intensity Objects (%) [7]: 0%
Population Membrane Permeable-Phenotype (%) [7]: 5%
Population Mitochondria Different-Phenotype (%) [7]: 19%
Population Mitotic Cells (%) [7]: 83%
Population Normal (%) [7]: 99%
Population Pyknosed Nuclei (%) [7]: 4%
Population Tubulin-Different-Phenotype (%) [7]: 20%
Total Cell Count [7]: 281
Population Apoptotic (%) [8]: 14%
Population Fragmented Nuclei (%) [8]: 4%
Population Healthy Nuclei (%) [8]: 88%
Population Hoechst High Intensity Objects (%) [8]: 7%
Population Membrane Permeable-Phenotype (%) [8]: 8%
Population Mitochondria Different-Phenotype (%) [8]: 25%
Population Mitotic Cells (%) [8]: 85%
Population Normal (%) [8]: 92%
Population Pyknosed Nuclei (%) [8]: 7%
Population Tubulin-Different-Phenotype (%) [8]: 19%
Total Cell Count [8]: 145

C=CCn1c(=O)c2cnc(Nc3ccc(N4CCN(C)CC4)cc3)nc2n1-c1cccc(C(C)(C)O)n1 [ADAVOSERTIB]
Population Apoptotic (%) [1]: 43%
Population Fragmented Nuclei (%) [1]: 11%
Population Healthy Nuclei (%) [1]: 60%
Population Hoechst High Intensity Objects (%) [1]: 3%
Population Membrane Permeable-Phenotype (%) [1]: 23%
Population Mitochondria Different-Phenotype (%) [1]: 15%
Population Mitotic Cells (%) [1]: 56%
Population Normal (%) [1]: 96%
Population Pyknosed Nuclei (%) [1]: 27%
Population Tubulin-Different-Phenotype (%) [1]: 21%
Total Cell Count [1]: 153
Population Apoptotic (%) [2]: 12%
Population Fragmented Nuclei (%) [2]: 16%
Population Healthy Nuclei (%) [2]: 62%
Population Hoechst High Intensity Objects (%) [2]: 5%
Population Membrane Permeable-Phenotype (%) [2]: 13%
Population Mitochondria Different-Phenotype (%) [2]: 5%
Population Mitotic Cells (%) [2]: 87%
Population Normal (%) [2]: 94%
Population Pyknosed Nuclei (%) [2]: 21%
Population Tubulin-Different-Phenotype (%) [2]: 23%
Total Cell Count [2]: 165
Population Apoptotic (%) [3]: 40%
Population Fragmented Nuclei (%) [3]: 25%
Population Healthy Nuclei (%) [3]: 13%
Population Hoechst High Intensity Objects (%) [3]: 8%
Population Membrane Permeable-Phenotype (%) [3]: 42%
Population Mitochondria Different-Phenotype (%) [3]: 47%
Population Mitotic Cells (%) [3]: 59%
Population Normal (%) [3]: 91%
Population Pyknosed Nuclei (%) [3]: 60%
Population Tubulin-Different-Phenotype (%) [3]: 80%
Total Cell Count [3]: 167
Population Apoptotic (%) [4]: 44%
Population Fragmented Nuclei (%) [4]: 22%
Population Healthy Nuclei (%) [4]: 14%
Population Hoechst High Intensity Objects (%) [4]: 28%
Population Membrane Permeable-Phenotype (%) [4]: 37%
Population Mitochondria Different-Phenotype (%) [4]: 62%
Population Mitotic Cells (%) [4]: 55%
Population Normal (%) [4]: 71%
Population Pyknosed Nuclei (%) [4]: 62%
Population Tubulin-Different-Phenotype (%) [4]: 75%
Total Cell Count [4]: 76
Population Apoptotic (%) [5]: 62%
Population Fragmented Nuclei (%) [5]: 20%
Population Healthy Nuclei (%) [5]: 41%
Population Hoechst High Intensity Objects (%) [5]: 8%
Population Membrane Permeable-Phenotype (%) [5]: 30%
Population Mitochondria Different-Phenotype (%) [5]: 25%
Population Mitotic Cells (%) [5]: 37%
Population Normal (%) [5]: 91%
Population Pyknosed Nuclei (%) [5]: 38%
Population Tubulin-Different-Phenotype (%) [5]: 38%
Total Cell Count [5]: 155
Population Apoptotic (%) [6]: 50%
Population Fragmented Nuclei (%) [6]: 22%
Population Healthy Nuclei (%) [6]: 51%
Population Hoechst High Intensity Objects (%) [6]: 9%
Population Membrane Permeable-Phenotype (%) [6]: 21%
Population Mitochondria Different-Phenotype (%) [6]: 26%
Population Mitotic Cells (%) [6]: 50%
Population Normal (%) [6]: 90%
Population Pyknosed Nuclei (%) [6]: 26%
Population Tubulin-Different-Phenotype (%) [6]: 31%
Total Cell Count [6]: 149
Population Apoptotic (%) [7]: 64%
Population Fragmented Nuclei (%) [7]: 36%
Population Healthy Nuclei (%) [7]: 11%
Population Hoechst High Intensity Objects (%) [7]: 13%
Population Membrane Permeable-Phenotype (%) [7]: 76%
Population Mitochondria Different-Phenotype (%) [7]: 82%
Population Mitotic Cells (%) [7]: 35%
Population Normal (%) [7]: 86%
Population Pyknosed Nuclei (%) [7]: 51%
Population Tubulin-Different-Phenotype (%) [7]: 88%
Total Cell Count [7]: 165
Population Apoptotic (%) [8]: 68%
Population Fragmented Nuclei (%) [8]: 42%
Population Healthy Nuclei (%) [8]: 15%
Population Hoechst High Intensity Objects (%) [8]: 22%
Population Membrane Permeable-Phenotype (%) [8]: 75%
Population Mitochondria Different-Phenotype (%) [8]: 62%
Population Mitotic Cells (%) [8]: 31%
Population Normal (%) [8]: 77%
Population Pyknosed Nuclei (%) [8]: 42%
Population Tubulin-Different-Phenotype (%) [8]: 75%
Total Cell Count [8]: 67

C[C@H]1Oc2cc(cnc2N)-c2c(nn(C)c2C#N)CN(C)C(=O)c2ccc(F)cc21 [LORLATINIB]
Population Apoptotic (%) [1]: 53% and 37%
Population Healthy Nuclei (%) [1]: 88% and 89%
Population Hoechst High Intensity Objects (%) [1]: 2% and 3%
Population Membrane Permeable-Phenotype (%) [1]: 14%
Population Mitochondria Different-Phenotype (%) [1]: 20% and 32%
Population Mitotic Cells (%) [1]: 46% and 62%
Population Normal (%) [1]: 97% and 96%
Population Pyknosed Nuclei (%) [1]: 6% and 4%
Population Tubulin-Different-Phenotype (%) [1]: 15% and 22%
Total Cell Count [1]: 195 and 218
Population Apoptotic (%) [2]: 25% and 0%
Population Healthy Nuclei (%) [2]: 84% and 77%
Population Hoechst High Intensity Objects (%) [2]: 11% and 9%
Population Membrane Permeable-Phenotype (%) [2]: 15% and 8%
Population Mitochondria Different-Phenotype (%) [2]: 35% and 38%
Population Mitotic Cells (%) [2]: 75% and 100%
Population Normal (%) [2]: 88% and 90%
Population Pyknosed Nuclei (%) [2]: 10% and 2%
Population Tubulin-Different-Phenotype (%) [2]: 26% and 35%
Total Cell Count [2]: 129 and 122
Population Apoptotic (%) [5]: 57% and 38%
Population Fragmented Nuclei (%) [5]: 6% and 5%
Population Healthy Nuclei (%) [5]: 86% and 87%
Population Hoechst High Intensity Objects (%) [5]: 2%
Population Membrane Permeable-Phenotype (%) [5]: 11% and 7%
Population Mitochondria Different-Phenotype (%) [5]: 22% and 25%
Population Mitotic Cells (%) [5]: 42% and 61%
Population Normal (%) [5]: 97%
Population Pyknosed Nuclei (%) [5]: 6% and 7%
Population Tubulin-Different-Phenotype (%) [5]: 16% and 28%
Total Cell Count [5]: 254 and 277
Population Apoptotic (%) [6]: 55% and 21%
Population Fragmented Nuclei (%) [6]: 9% and 18%
Population Healthy Nuclei (%) [6]: 81% and 70%
Population Hoechst High Intensity Objects (%) [6]: 9% and 6%
Population Membrane Permeable-Phenotype (%) [6]: 14% and 8%
Population Mitochondria Different-Phenotype (%) [6]: 33% and 41%
Population Mitotic Cells (%) [6]: 44% and 78%
Population Normal (%) [6]: 90% and 93%
Population Pyknosed Nuclei (%) [6]: 8% and 10%
Population Tubulin-Different-Phenotype (%) [6]: 31%
Total Cell Count [6]: 140 and 145
